According to ChEMBL document CHEMBL4190216, “Asymmetric 1,5-diarylpenta-1,4-dien-3-ones: Antiproliferative activity in prostate epithelial cell models and pharmacokinetic studies” (Eur J Med Chem, 2017):

Assays:
[1] = system: DU-145; assay: Potency index, ratio of curcumin IC50 to test compound IC50 for human DU145 cells; type: functional
[2] = system: PC-3; assay: Cell cycle arrest in human PC3 cells assessed as accumulation at G0/G1 phase at 4 uM after 24 hrs by propidium iodide staining-based flow cytometric method (reference value: 59 to 62%); type: functional
[3] = system: PC-3; assay: Induction of apoptosis in human PC3 cells assessed as viable cells at 4 uM after 16 hrs by F2N12S/CYTOX AADvanced double staining-based flow cytometric method (reference value: 95%); type: functional; conditions: PC-3, 16 h, read-out: Activity
[4] = system: PC-3; assay: Induction of apoptosis in human PC3 cells assessed as late apoptotic/necrotic cells at 8 uM after 16 hrs by F2N12S/CYTOX AADvanced double staining-based flow cytometric method (reference value: 3%); type: functional
[5] = Plasma concentration in Sprague-Dawley rat at 10 mg/kg administered via oral gavage measured at 1 hr by HPLC-MS/MS analysis; type: ADME, organism-based
[6] = system: PC-3; assay: Induction of apoptosis in human PC3 cells assessed as late apoptotic/necrotic cells at 10 uM after 16 hrs by F2N12S/CYTOX AADvanced double staining-based flow cytometric method (reference value: 3%); type: functional
[7] = system: LNCaP; assay: Potency index, ratio of curcumin IC50 to test compound IC50 for human LNCAP cells; type: functional
[8] = Plasma concentration in Sprague-Dawley rat at 10 mg/kg administered via oral gavage measured at 3 hrs by HPLC-MS/MS analysis; type: ADME, organism-based
[9] = Cmax in Sprague-Dawley rat at 10 mg/kg administered via oral gavage by HPLC-MS/MS analysis; type: ADME, organism-based; parameters: dose 10 mg/kg, route oral; conditions: in vivo
[10] = system: PC-3; assay: Induction of apoptosis in human PC3 cells assessed as viable cells at 15 uM after 16 hrs by F2N12S/CYTOX AADvanced double staining-based flow cytometric method (reference value: 95%); type: functional; conditions: PC-3, 16 h, read-out: Activity
[11] = system: PC-3; assay: Induction of apoptosis in human PC3 cells assessed as viable cells at 2 uM after 16 hrs by F2N12S/CYTOX AADvanced double staining-based flow cytometric method (reference value: 95%); type: functional; conditions: PC-3, 16 h, read-out: Activity
[12] = system: Rattus norvegicus; assay: Acute toxicity in Sprague-Dawley rat assessed as mortality at 10 mg/kg administered via oral gavage after 48 hrs; type: organism-based; conditions: in vivo
Outline: (§1)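 Male Sprague-Dawley rats (250–300 g, n = 4) each received a single 10 mg/kg oral gavage dose. The vehicle was 5% DMSO, 40% polyethylene glycol 400 and 55% saline. Blood was drawn from the lateral tail vein at 1, 3, 6 and 24 h for plasma drug levels. Toxicity was scored as observed deaths after dosing.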

[13] = system: PC-3; assay: Induction of apoptosis in human PC3 cells assessed as early apoptotic cells at 15 uM after 16 hrs by F2N12S/CYTOX AADvanced double staining-based flow cytometric method (reference value: 2%); type: functional
[14] = system: PWR-1E; assay: Potency index, ratio of curcumin IC50 to test compound IC50 for human PWR-1E cells expressing androgen receptor and PSA; type: functional
[15] = system: PC-3; assay: Antiproliferative activity against human PC3 cells assessed as decrease in cell viability after 3 days by WST assay; type: functional, cell-based; conditions: PC-3, 72 h
Outline: (§2)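 Cells were seeded at 3,200 per well. PC-3 and LNCaP were grown in RPMI-1640 and DU-145 in EMEM, each with 10% FBS and 1% penicillin/streptomycin, at 37 °C and 5% CO2. Cells were exposed for 3 days to at least five concentrations, with DMSO as vehicle control. WST-1 reagent was then added for 3 h at 37 °C and absorbance read at 430 nm. IC50 came from linear inhibition, averaged over triplicates.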

[16] = system: PC-3; assay: Induction of apoptosis in human PC3 cells assessed as late apoptotic/necrotic cells at 15 uM after 16 hrs by F2N12S/CYTOX AADvanced double staining-based flow cytometric method (reference value: 3%); type: functional
[17] = AUC in Sprague-Dawley rat at 10 mg/kg administered via oral gavage by HPLC-MS/MS analysis; type: ADME, organism-based; conditions: in vivo
[18] = system: PC-3; assay: Induction of apoptosis in human PC3 cells assessed as early apoptotic cells at 10 uM after 16 hrs by F2N12S/CYTOX AADvanced double staining-based flow cytometric method (reference value: 2%); type: functional
[19] = Antiproliferative activity against human LNCaP95 cells expressing androgen receptor splice variants assessed as decrease in cell viability after 5 days by trypan blue exclusion assay; type: functional, cell-based; conditions: LNCaP-95, 120 h
[20] = system: PC-3; assay: Induction of apoptosis in human PC3 cells assessed as viable cells at 6 uM after 16 hrs by F2N12S/CYTOX AADvanced double staining-based flow cytometric method (reference value: 95%); type: functional; conditions: PC-3, 16 h, read-out: Activity
[21] = system: PC-3; assay: Induction of apoptosis in human PC3 cells assessed as viable cells at 10 uM after 16 hrs by F2N12S/CYTOX AADvanced double staining-based flow cytometric method (reference value: 95%); type: functional; conditions: PC-3, 16 h, read-out: Activity
[22] = system: VCaP; assay: Antiproliferative activity against human VCaP cells expressing androgen receptor splice variants assessed as decrease in cell viability after 5 days by trypan blue exclusion assay; type: functional, cell-based; conditions: 120 h
[23] = system: PC-3; assay: Induction of apoptosis in human PC3 cells assessed as late apoptotic/necrotic cells at 4 uM after 16 hrs by F2N12S/CYTOX AADvanced double staining-based flow cytometric method (reference value: 3%); type: functional
[24] = system: PC-3; assay: Induction of apoptosis in human PC3 cells assessed as late apoptotic/necrotic cells at 6 uM after 16 hrs by F2N12S/CYTOX AADvanced double staining-based flow cytometric method (reference value: 3%); type: functional
[25] = system: DU-145; assay: Antiproliferative activity against human DU145 cells assessed as decrease in cell viability after 3 days by WST assay; type: functional, cell-based; conditions: DU-145, 72 h; outline: as §2
[26] = system: PC-3; assay: Potency index, ratio of curcumin IC50 to test compound IC50 for human PC3 cells; type: functional
[27] = system: PWR-1E; assay: Antiproliferative activity against human PWR-1E cells expressing androgen receptor and PSA assessed as decrease in cell viability after 3 days by WST assay; type: functional, cell-based; conditions: 72 h
Outline: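 Non-malignant prostate epithelial PWR-1E (adenovirus 12/SV40-immortalized) was seeded at 5,000 per well. Cells were exposed for 3 days at 37 °C in a CO2 incubator to at least five concentrations, with DMSO as vehicle control. WST-1 reagent was then added for 3 h at 37 °C and absorbance read at 430 nm. IC50 came from linear inhibition, as the mean of triplicate determinations.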

[28] = system: PC-3; assay: Induction of apoptosis in human PC3 cells assessed as viable cells at 8 uM after 16 hrs by F2N12S/CYTOX AADvanced double staining-based flow cytometric method (reference value: 95%); type: functional; conditions: PC-3, 16 h, read-out: Activity
[29] = system: PC-3; assay: Induction of apoptosis in human PC3 cells assessed as early apoptotic cells at 2 uM after 16 hrs by F2N12S/CYTOX AADvanced double staining-based flow cytometric method (reference value: 2%); type: functional
[30] = system: PC-3; assay: Cell cycle arrest in human PC3 cells assessed as accumulation at G0/G1 phase at 4 uM after 16 hrs by propidium iodide staining-based flow cytometric method (reference value: 51 to 52%); type: functional
[31] = Tmax in Sprague-Dawley rat at 10 mg/kg administered via oral gavage by HPLC-MS/MS analysis; type: ADME, organism-based; conditions: in vivo
[32] = system: PC-3; assay: Cell cycle arrest in human PC3 cells assessed as accumulation at G2 phase at 4 uM after 24 hrs by propidium iodide staining-based flow cytometric method (reference value: 24%); type: functional
[33] = system: PC-3; assay: Induction of apoptosis in human PC3 cells assessed as early apoptotic cells at 8 uM after 16 hrs by F2N12S/CYTOX AADvanced double staining-based flow cytometric method (reference value: 2%); type: functional
[34] = Plasma concentration in Sprague-Dawley rat at 10 mg/kg administered via oral gavage measured at 6 hrs by HPLC-MS/MS analysis; type: ADME, organism-based
[35] = Plasma concentration in Sprague-Dawley rat at 10 mg/kg administered via oral gavage measured after 1 day by HPLC-MS/MS analysis; type: ADME, organism-based
[36] = system: CWR22R; assay: Antiproliferative activity against human 22Rv1 cells expressing androgen receptor splice variants assessed as decrease in cell viability after 5 days by trypan blue exclusion assay; type: functional, cell-based; conditions: 22Rv1, 120 h
[37] = system: LNCaP; assay: Antiproliferative activity against human LNCAP cells assessed as decrease in cell viability after 3 days by WST assay; type: functional, cell-based; conditions: 72 h; outline: as §2
[38] = system: PC-3; assay: Induction of apoptosis in human PC3 cells assessed as late apoptotic/necrotic cells at 2 uM after 16 hrs by F2N12S/CYTOX AADvanced double staining-based flow cytometric method (reference value: 3%); type: functional
[39] = system: PC-3; assay: Induction of apoptosis in human PC3 cells assessed as early apoptotic cells at 6 uM after 16 hrs by F2N12S/CYTOX AADvanced double staining-based flow cytometric method (reference value: 2%); type: functional
[40] = Retention time of the compound; type: physicochemical
[41] = Drug metabolism in human liver microsomes assessed as (1Z,4E)-1-(1-ethyl-1H-benzo[d]imidazol-2-yl)-1-hydroxy-5-(2-methyl-4-(trifluoromethyl)thiazol-5-yl)penta-1,4-dien-3-one formation at 10 mM after 60 mins by UHPLC analysis; type: ADME, microsome
Outline: (§3)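 Pooled human liver microsomes in potassium phosphate buffer (pH 7.4) with NADPH solutions A and B were preincubated for 5 min at 37 °C. Compound was then added from a 10 mM stock (3 μL into 300 μL total) and incubated 60 min at 37 °C. Reactions were quenched with an equal volume of methanol and centrifuged (10,000 × g, 4 min, 4 °C). Supernatant went to UHPLC–high-resolution MS for metabolite identification.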

[42] = system: Rattus norvegicus; assay: Acute toxicity in Sprague-Dawley rat at 10 mg/kg administered via oral gavage; type: organism-based; conditions: in vivo; outline: as §1
[43] = Drug metabolism in human liver microsomes assessed as (1Z,4E)-5-(1-ethyl-1H-benzo[d]imidazol-2-yl)-1-hydroxy-1-(2-methyl-4-(trifluoromethyl)thiazol-5-yl)penta-1,4-dien-3-one formation at 10 mM after 60 mins by UHPLC analysis; type: ADME, microsome; outline: as §3

In the case of CCCn1ccnc1/C=C/C(=O)/C=C/c1nc2ccccc2n1CCC, the “Ratio IC50” value [1] is reported as 119, the Activity [2] is reported as 76% and the viability at 4 µM [3] is reported as 55%. For the same compound, the Activity [4] was 42%, the concentration at 1 h [5] was 114 ng/mL and the Activity [6] was 43%. The “Ratio IC50” value [7] was 62, the concentration at 3 h [8] was 196 ng/mL and the Cmax [9] was 281 ng/mL. The viability at 15 µM [10] was 1%, the viability at 2 µM [11] was 93% and the Activity [12] was “Toxic”. The Activity [13] was 52%, the “Ratio IC50” value [14] was 443 and the IC50 [15] was 100 nM. The Activity [16] was 47%, the AUC [17] was 4390 ng·h/mL and the Activity [18] was 49%. The IC50 [19] was 350 nM, the viability at 6 µM [20] was 22% and the viability at 10 µM [21] was 8%. It also gave an IC50 [22] of 1120 nM, an Activity [23] of 23% and an Activity [24] of 35%. The IC50 [25] was 220 nM, the “Ratio IC50” value [26] was 254 and the IC50 [27] was 20 nM. For the same compound, the viability at 8 µM [28] was 13%, the Activity [29] was 3% and the Activity [30] was 78%. For the same compound, the Tmax [31] was 6 h, the Activity [32] was 14% and the Activity [33] was 45%. For the same compound, the concentration at 6 h [34] was 281 ng/mL, the concentration at 24 h [35] was 86 ng/mL and the IC50 [36] was 220 nM. It also gave an IC50 [37] of 220 nM, an Activity [38] of 4% and an Activity [39] of 43%.
With CCn1c(/C=C/C(=O)/C=C/c2sc(C)nc2C(F)(F)F)nc2ccccc21 the “Ratio IC50” value [1] was 53, the concentration at 1 h [5] was 112 ng/mL and the “Ratio IC50” value [7] was 54. For the same compound, the concentration at 3 h [8] was 982 ng/mL, the Cmax [9] was 3.25 µM and the IC50 [15] was 230 nM. For the same compound, the Retention_time [40] was 5.05 min, the AUC [17] was 18300 ng·h/mL and the IC50 [19] was 380 nM. For the same compound, the IC50 [22] was 1410 nM, the IC50 [25] was 500 nM and the “Ratio IC50” value [26] was 110. For the same compound, the IC50 [27] was 80 nM, the Tmax [31] was 6 h and the Drug metabolism [41] was “Metabolite_Detected”. The concentration at 6 h [34] was 1230 ng/mL, the concentration at 24 h [35] was 314 ng/mL and the IC50 [36] was 220 nM. For the same compound, the IC50 [37] was 250 nM, the Activity [42] was “Non-Toxic” and the Drug metabolism [43] was “Metabolite_Detected”.
